In publication PMC3738144 (British Journal of Cancer, 2013):

Key:
[1] = system: patients with stage IIIB/IV NSCLC; type: in vivo, human
[2] = system: patients with stage IIIB/IV NSCLC; assay: Safety assessment: adverse events graded by CTCAE version 3.0; type: in vivo, human
[3] = Plasma pharmacokinetics of lenvatinib, carboplatin and paclitaxel; type: in vivo; settings: human, oral
[4] = system: NSCLC (stage IIIB/IV) target lesions; assay: Antitumor activity by RECIST version 1.0; type: in vivo, human
Summary of the method: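 Chemotherapy-naïve stage IIIB/IV NSCLC patients (20–74 y, ECOG 0–1, ≥1 measurable lesion) took oral test compound continuously BID. […] Investigators assessed tumours by RECIST 1.0 every two cycles. PFS ran from treatment start to PD or death (Kaplan–Meier).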

[5] = system: plasma angiogenic proteins and cytokines; assay: Plasma biomarker; type: in vivo, human; settings: median (minimum–maximum), lenvatinib with carboplatin/paclitaxel
[6] = 4 mg BID (n=22) with carboplatin/paclitaxel
[7] = 4 mg level (22 patients) with carboplatin/paclitaxel
[8] = 6 mg BID (n=6) with carboplatin/paclitaxel

Structure (SMILES): COc1cc2nccc(Oc3ccc(NC(=O)NC4CC4)c(Cl)c3)c2cc1C(N)=O [lenvatinib, Lenvatinib]
- dose-limiting toxicities (DLTs) ([1]; 4 mg BID (n=6), dose-finding cohort): No DLTs
- maximum tolerated dose (MTD) of lenvatinib ([1]; oral, with carboplatin (AUC 6)/paclitaxel (200 mg m^−2) day 1 every 3 weeks, advanced NSCLC): 4 mg BID
- patients with a treatment-related serious AE ([2]; 4 mg BID): 7 n
- Anaemia Grade 3, treatment-related adverse event [2, 6]: 3 (14) n (%)
- Anaemia Grade 4, treatment-related adverse event [2, 6]: 0 n (%)
- Anal abscess Grade 3, treatment-related adverse event [2, 6]: 1 (5) n (%)
- Anal abscess Grade 4, treatment-related adverse event [2, 6]: 0 n (%)
- Decreased appetite Grade 3, treatment-related adverse event [2, 6]: 1 (5) n (%)
- Decreased appetite Grade 4, treatment-related adverse event [2, 6]: 0 n (%)
- Diarrhoea Grade 3, treatment-related adverse event [2, 6]: 1 (5) n (%)
- Diarrhoea Grade 4, treatment-related adverse event [2, 6]: 0 n (%)
- Febrile neutropenia Grade 3, treatment-related adverse event [2, 6]: 5 (23) n (%)
- Febrile neutropenia Grade 4, treatment-related adverse event [2, 6]: 0 n (%)
- Gingival infection Grade 3, treatment-related adverse event [2, 6]: 1 (5) n (%)
- Gingival infection Grade 4, treatment-related adverse event [2, 6]: 0 n (%)
- Hypertension Grade 3, treatment-related adverse event [2, 6]: 8 (36) n (%)
- Hypertension Grade 4, treatment-related adverse event [2, 6]: 0 n (%)
- Hypocalcemia Grade 3, treatment-related adverse event [2, 6]: 1 (5) n (%)
- Hypocalcemia Grade 4, treatment-related adverse event [2, 6]: 0 n (%)
- Hyponatremia Grade 3, treatment-related adverse event [2, 6]: 1 (5) n (%)
- Hyponatremia Grade 4, treatment-related adverse event [2, 6]: 0 n (%)
- Leukopenia Grade 3, treatment-related adverse event [2, 6]: 10 (46) n (%)
- Leukopenia Grade 4, treatment-related adverse event [2, 6]: 1 (5) n (%)
- Lymphopenia Grade 3, treatment-related adverse event [2, 6]: 1 (5) n (%)
- Lymphopenia Grade 4, treatment-related adverse event [2, 6]: 0 n (%)
- Nausea Grade 3, treatment-related adverse event [2, 6]: 1 (5) n (%)
- Nausea Grade 4, treatment-related adverse event [2, 6]: 0 n (%)
- Neurogenic bladder Grade 3, treatment-related adverse event [2, 6]: 1 (5) n (%)
- Neurogenic bladder Grade 4, treatment-related adverse event [2, 6]: 0 n (%)
- Neutropenia Grade 3, treatment-related adverse event [2, 6]: 0 n (%)
- Neutropenia Grade 4, treatment-related adverse event [2, 6]: 21 (95) n (%)
- Peripheral sensory neuropathy Grade 3, treatment-related adverse event [2, 6]: 1 (5) n (%)
- Peripheral sensory neuropathy Grade 4, treatment-related adverse event [2, 6]: 0 n (%)
- Pneumonia Grade 3, treatment-related adverse event [2, 6]: 1 (5) n (%)
- Pneumonia Grade 4, treatment-related adverse event [2, 6]: 0 n (%)
- Proteinuria Grade 3, treatment-related adverse event [2, 6]: 2 (9) n (%)
- Proteinuria Grade 4, treatment-related adverse event [2, 6]: 0 n (%)
- Pyelonephritis Grade 3, treatment-related adverse event [2, 6]: 1 (5) n (%)
- Pyelonephritis Grade 4, treatment-related adverse event [2, 6]: 0 n (%)
- Syncope Grade 3, treatment-related adverse event [2, 6]: 0 n (%)
- Syncope Grade 4, treatment-related adverse event [2, 6]: 0 n (%)
- Thrombocytopenia Grade 3, treatment-related adverse event [2, 6]: 4 (18) n (%)
- Thrombocytopenia Grade 4, treatment-related adverse event [2, 6]: 2 (9) n (%)
- Thrombosis Grade 3, treatment-related adverse event [2, 6]: 1 (5) n (%)
- Thrombosis Grade 4, treatment-related adverse event [2, 6]: 0 n (%)
- Vomiting Grade 3, treatment-related adverse event [2, 6]: 1 (5) n (%)
- Vomiting Grade 4, treatment-related adverse event [2, 6]: 0 n (%)
- Weight decreased Grade 3, treatment-related adverse event [2, 6]: 1 (5) n (%)
- Weight decreased Grade 4, treatment-related adverse event [2, 6]: 0 n (%)
- alopecia incidence (all grades) [2, 7]: 95%
- arthralgia incidence (all grades) [2, 7]: 95%
- grade 3 or 4 febrile neutropenia [2, 7]: 23%
- grade 3 or 4 hypertension [2, 7]: 36%
- grade 3 or 4 leukopenia [2, 7]: 50%
- grade 3 or 4 neutropenia [2, 7]: 95%
- grade 3 or 4 thrombocytopenia [2, 7]: 27%
- leukopenia incidence (all grades) [2, 7]: 95%
- neutropenia incidence (all grades) [2, 7]: 95%
- peripheral sensory neuropathy incidence (all grades) [2, 7]: 95%
- patients with a treatment-related serious AE ([2]; 6 mg BID): 2 n
- Anaemia Grade 3, treatment-related adverse event [2, 8]: 0 n (%)
- Anaemia Grade 4, treatment-related adverse event [2, 8]: 0 n (%)
- Anal abscess Grade 3, treatment-related adverse event [2, 8]: 0 n (%)
- Anal abscess Grade 4, treatment-related adverse event [2, 8]: 0 n (%)
- Decreased appetite Grade 3, treatment-related adverse event [2, 8]: 0 n (%)
- Decreased appetite Grade 4, treatment-related adverse event [2, 8]: 0 n (%)
- Diarrhoea Grade 3, treatment-related adverse event [2, 8]: 0 n (%)
- Diarrhoea Grade 4, treatment-related adverse event [2, 8]: 0 n (%)
- Febrile neutropenia Grade 3, treatment-related adverse event [2, 8]: 1 (17) n (%)
- Febrile neutropenia Grade 4, treatment-related adverse event [2, 8]: 0 n (%)
- Gingival infection Grade 3, treatment-related adverse event [2, 8]: 1 (17) n (%)
- Gingival infection Grade 4, treatment-related adverse event [2, 8]: 0 n (%)
- Hypertension Grade 3, treatment-related adverse event [2, 8]: 4 (67) n (%)
- Hypertension Grade 4, treatment-related adverse event [2, 8]: 0 n (%)
- Hypocalcemia Grade 3, treatment-related adverse event [2, 8]: 0 n (%)
- Hypocalcemia Grade 4, treatment-related adverse event [2, 8]: 0 n (%)
- Hyponatremia Grade 3, treatment-related adverse event [2, 8]: 0 n (%)
- Hyponatremia Grade 4, treatment-related adverse event [2, 8]: 0 n (%)
- Leukopenia Grade 3, treatment-related adverse event [2, 8]: 2 (33) n (%)
- Leukopenia Grade 4, treatment-related adverse event [2, 8]: 1 (17) n (%)
- Lymphopenia Grade 3, treatment-related adverse event [2, 8]: 0 n (%)
- Lymphopenia Grade 4, treatment-related adverse event [2, 8]: 0 n (%)
- Nausea Grade 3, treatment-related adverse event [2, 8]: 0 n (%)
- Nausea Grade 4, treatment-related adverse event [2, 8]: 0 n (%)
- Neurogenic bladder Grade 3, treatment-related adverse event [2, 8]: 0 n (%)
- Neurogenic bladder Grade 4, treatment-related adverse event [2, 8]: 0 n (%)
- Neutropenia Grade 3, treatment-related adverse event [2, 8]: 0 n (%)
- Neutropenia Grade 4, treatment-related adverse event [2, 8]: 5 (83) n (%)
- Peripheral sensory neuropathy Grade 3, treatment-related adverse event [2, 8]: 0 n (%)
- Peripheral sensory neuropathy Grade 4, treatment-related adverse event [2, 8]: 0 n (%)
- Pneumonia Grade 3, treatment-related adverse event [2, 8]: 2 (33) n (%)
- Pneumonia Grade 4, treatment-related adverse event [2, 8]: 0 n (%)
- Proteinuria Grade 3, treatment-related adverse event [2, 8]: 0 n (%)
- Proteinuria Grade 4, treatment-related adverse event [2, 8]: 0 n (%)
- Pyelonephritis Grade 3, treatment-related adverse event [2, 8]: 0 n (%)
- Pyelonephritis Grade 4, treatment-related adverse event [2, 8]: 0 n (%)
- Syncope Grade 3, treatment-related adverse event [2, 8]: 1 (17) n (%)
- Syncope Grade 4, treatment-related adverse event [2, 8]: 0 n (%)
- Thrombocytopenia Grade 3, treatment-related adverse event [2, 8]: 0 n (%)
- Thrombocytopenia Grade 4, treatment-related adverse event [2, 8]: 0 n (%)
- Thrombosis Grade 3, treatment-related adverse event [2, 8]: 0 n (%)
- Thrombosis Grade 4, treatment-related adverse event [2, 8]: 0 n (%)
- Vomiting Grade 3, treatment-related adverse event [2, 8]: 0 n (%)
- Vomiting Grade 4, treatment-related adverse event [2, 8]: 0 n (%)
- Weight decreased Grade 3, treatment-related adverse event [2, 8]: 0 n (%)
- Weight decreased Grade 4, treatment-related adverse event [2, 8]: 0 n (%)
- SAE febrile neutropenia ([2]; all 28 patients): 7%
- SAE pneumonia ([2]; all 28 patients): 7%
- deaths ([2]; all 28 patients): No deaths were reported
- patients with a treatment-related serious AE ([2]; all 28 patients (4 and 6 mg BID)): Nine
- changes in mean QT interval and QTcF ([2]; combination or maintenance therapy): no changes of clinical importance
- Cmax ([3]; 4 mg): 97.5 ± 38.4 ng/mL
- Tmax ([3]; 4 mg, tmax, lenvatinib in plasma, lenvatinib 4 mg BID (n=6) with carboplatin/paclitaxel, median (minimum–maximum)): 4.18 h
- Cmax ([3]; 6 mg): 138 ± 35.3 ng/mL
- Tmax ([3]; 6 mg, Median time of maximum concentration (tmax), lenvatinib, across 4 and 6 mg BID groups): 4.18 to 4.27 h
- AUC(0-t) ([3]; 6 mg, mean AUC(0−t), lenvatinib, across 4 and 6 mg BID groups): 692 to 848 ng·h/mL
- Best response CR [4, 6]: 1 (5) n (%)
- Best response NE [4, 6]: 1 (5) n (%)
- Best response PD [4, 6]: 1 (5) n (%)
- Best response PR [4, 6]: 14 (64) n (%)
- Best response SD [4, 6]: 5 (23) n (%)
- ORR (CR+PR) [4, 6]: 15 (68) n (%)
- Median PFS ([4]; 4 mg BID groups with carboplatin/paclitaxel): 9.0 months
- Best response CR [4, 8]: 0 (0) n (%)
- Best response NE [4, 8]: 2 (33) n (%)
- Best response PD [4, 8]: 0 (0) n (%)
- Best response PR [4, 8]: 2 (33) n (%)
- Best response SD [4, 8]: 2 (33) n (%)
- ORR (CR+PR) [4, 8]: 2 (33) n (%)
- complete response ([4]; 22 patients at the 4 mg level): 5%
- partial response ([4]; 22 patients at the 4 mg level): 64%
- Best response CR ([4]; Total (n=28)): 1 (4) n (%)
- Best response NE ([4]; Total (n=28)): 3 (11) n (%)
- Best response PD ([4]; Total (n=28)): 1 (4) n (%)
- Best response PR ([4]; Total (n=28)): 16 (57) n (%)
- Best response SD ([4]; Total (n=28)): 7 (25) n (%)
- ORR (CR+PR) ([4]; Total (n=28)): 17 (61) n (%)
- Median PFS ([4]; total): 9.0 months
- median duration of response ([4]; total): 7.0 months
- FGF-2 plasma, observed value ([5]; Cycle 1 day 8 (n=26)): 17.2 (7–59) pg ml^−1
- G-CSF plasma, observed value ([5]; Cycle 1 day 8 (n=26)): 7.6 (3–27) pg ml^−1
- HGF plasma, observed value ([5]; Cycle 1 day 8 (n=26)): 244.0 (163–353) pg ml^−1
- PDGF-B plasma, observed value ([5]; Cycle 1 day 8 (n=26)): 237.9 (14–2849) pg ml^−1
- SCF plasma, observed value ([5]; Cycle 1 day 8 (n=26)): 101.0 (54–173) pg ml^−1
- FGF-2 plasma, observed value ([5]; Cycle 1 day 22 (n=26)): 16.0 (7–57) pg ml^−1
- G-CSF plasma, observed value ([5]; Cycle 1 day 22 (n=26)): 7.5 (2–17) pg ml^−1
- IL-8 plasma, observed value ([5]; Cycle 1 day 22 (n=26)): 4.4 (3–15) pg ml^−1
- SCF plasma, observed value ([5]; Cycle 1 day 22 (n=26)): 102.9 (43–184) pg ml^−1
- SDF1α plasma, observed value ([5]; Cycle 1 day 22 (n=26)): 76.9 (30–140) pg ml^−1
